Measurements reported in ChEMBL document CHEMBL1649122, “Abc1p is a multidrug efflux transporter that tips the balance in favor of innate azole resistance in Candida krusei” (2009).
Active and inactive are the calls of the source. The rule behind the calls is not given here.

Columns and labels:
Conditions in all cases: Pichia kudriavzevii
[1] = biological target: ATP binding cassette transporter Abc1p (Issatchenkia orientalis) (UniProt Q09GQ4); experiment: Inhibition of Candida krusei Abc1p expressed in Saccharomyces cerevisiae isolate AD assessed as reduction of itraconazole MIC at 1 ug after 48 hrs by agarose diffusion assay
[2] = biological target: ATP binding cassette transporter Abc1p (Issatchenkia orientalis) (UniProt Q09GQ4); experiment: Inhibition of Candida krusei IF011 Abc1p assessed as reduction of itraconazole MIC at 1 ug after 48 hrs by agarose diffusion assay
[3] = biological target: ATP binding cassette transporter Abc1p (Issatchenkia orientalis) (UniProt Q09GQ4); experiment: Inhibition of Candida krusei B2399 Abc1p assessed as reduction of itraconazole MIC at 1 ug after 48 hrs by agarose diffusion assay
[4] = biological target: ATP binding cassette transporter Abc1p (Issatchenkia orientalis) (UniProt Q09GQ4); experiment: Inhibition of Candida krusei ABC1 expressed in Saccharomyces cerevisiae isolate ADdelta at 87 nM
Method in brief: (§1)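 Agarose disk-diffusion test of S. cerevisiae AD overexpressing C. krusei Abc1p, with the parent AD strain as comparison. Cells were pregrown from YPD overnight into CSM to mid-log at 30°C. They were seeded at OD600 0.008 in CSM with 0.6% agarose, overlaid on CSM agar (pH 7.0). Paper disks carrying set nmol amounts of xenobiotic were applied, and plates were incubated at 30°C for 48 h before reading growth inhibition zones.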

[5] = biological target: ATP binding cassette transporter Abc1p (Issatchenkia orientalis) (UniProt Q09GQ4); experiment: Inhibition of Candida krusei ABC1 expressed in Saccharomyces cerevisiae isolate ADdelta at 19 nM; method in brief: as §1

Activity [1]	Activity [2]	Activity [3]	Activity [4]	Activity [5]	Compound
Active	Active	Active	–	–	CO[C@@H]1C(CO)=C[C@H]2C(=O)O[C@H]3C[C@@H](C/C=C(\C)C[C@@H](C)/C=C/C=C4\CO[C@H]1[C@@]42O)O[C@@]1(CC[C@H](C)[C@@H](C)O1)C3
–	–	–	inactive	–	C[C@@H]1[C@H](O)[C@@H](C)/C=C/C=C/C=C/C=C/C=C/C=C/C=C/[C@H](O[C@@H]2O[C@H](C)[C@@H](O)[C@H](N)[C@@H]2O)C[C@@H]2O[C@](O)(C[C@@H](O)C[C@@H](O)[C@H](O)CC[C@@H](O)C[C@@H](O)CC(=O)O[C@H]1C)C[C@H](O)[C@H]2C(=O)O
Active	Active	Active	–	–	CC(C)=CC(=O)OCC1=C[C@H]2C(=O)O[C@H]3C[C@@H](C/C=C(\C)C[C@@H](C)/C=C/C=C4\CO[C@H]([C@@H]1O)[C@@]42O)O[C@@]1(CC[C@H](C)[C@@H](C)O1)C3
–	–	–	–	inactive	Nc1nc(=O)[nH]cc1F
